# E-selectin induc: E-selectin induction on HUVECs; P16581; HUVEC E-selectin immunofluorescence imaging; normalized: neutral wells 0, TNF-alpha wells 100; activation, % at 7.58 µM; hit rate 0.37% among 260,000; AID 686992;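 active = mean E-selectin-positive cell signal at least 10% of the positive control, reached in at least 60% of replicates, without over 20% cell loss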
#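 Read-out basis: % PE-positive cells; Test system: HUVEC primary endothelial cells; Technique: immunofluorescence imaging; Dosing: single-point compound dose.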
# miR-122 sensor: miR-122 inhibition in Huh7 cells. Huh7 miR-122 Renilla luciferase sensor, 48 h; neutral wells = 0, positive control = 100. activation (reporter increase), % at 12.5 µM. hit rate 0.3% among 340,000;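 active = mean replicate activation score at least 90 and every replicate individually at or above 90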;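 note: higher luciferase means less miR-122 activity so hits act as miR-122 inhibitors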
# SIRT5 block: sirtuin-5 (human) deacylase inhibition; Q9NXA8; Purified SirT5, succinyl-peptide AMC, trypsin-coupled fluorescence; inhibition, % at 15 µM; hit rate 1.1% among 330,000; in the data active = inhibition above about 15%
# Target sequence (Q9NXA8 whole entry, looked up): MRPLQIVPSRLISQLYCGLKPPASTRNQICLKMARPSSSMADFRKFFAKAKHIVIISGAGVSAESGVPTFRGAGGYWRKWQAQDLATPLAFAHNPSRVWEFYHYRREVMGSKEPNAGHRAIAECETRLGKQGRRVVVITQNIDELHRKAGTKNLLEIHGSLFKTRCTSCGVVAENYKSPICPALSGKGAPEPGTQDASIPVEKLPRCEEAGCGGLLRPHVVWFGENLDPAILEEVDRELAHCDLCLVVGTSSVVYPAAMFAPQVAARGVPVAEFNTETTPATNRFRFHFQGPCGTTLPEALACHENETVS
# FGF22 binding: FGF22 (human) thermal shift binding; recombinant FGF22 thermal shift, SYPRO orange fluorescence; percent of sucrose octasulfate shift, DMSO zero; hit rate 1.5% among 340,000; Q9HCT0; activity (Tm shift, normalised), % at 9.99 µM;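 active = mean Tm shift, scaled 0 neutral to 100 positive control, at about 1.3% or above, every replicate too, limit read from the data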
# S100A4 inh HTS: S100A4-myosin IIA interaction inhibition; S100A4/TAMRA-MyoIIA peptide fluorescence polarization; AID 652163; hit rate 0.14% among 360,000; inhibition, % at 10.7 µM;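 active = mean inhibition of at least 70% across replicates, with every replicate also reaching that level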
# Target sequence (P26447 whole entry, looked up): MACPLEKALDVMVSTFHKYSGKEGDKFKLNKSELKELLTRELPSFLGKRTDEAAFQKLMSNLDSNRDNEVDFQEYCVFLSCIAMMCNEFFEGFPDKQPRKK
#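 Material: human S100A4 monomer with TAMRA-labelled myosin IIA peptide; buffer or medium: HEPES pH 7.2 with CaCl2, KCl, NaCl, DTT, Triton; compound dosing: one concentration per compound; schedule: 5 min incubation before reading; benchmarks: neutral control DMSO, positive control TFP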
# * hit, by the source's call; · = no result shown; [ ] = another dose, or the depositor's remark. Rows were chosen to be rich in hits. Some 2.5% of all compounds tested hit in one or more screens of this group.
SMILES,E-selectin induc,miR-122 sensor,SIRT5 block,FGF22 binding,S100A4 inh HTS
CSc1nc2ccccc2n1Cc1cccc([N+](=O)[O-])c1,·,-2,0,44*,1
C[C@H]1CN([C@@H](C)CO)S(=O)(=O)c2ccc(C#Cc3ccncc3)cc2O[C@@H]1CN(C)S(=O)(=O)c1ccc(F)cc1,·,-5[16.7 µM],-2,0,0
CCOc1ccc(S(=O)(=O)N2CCC(C(=O)NCc3cccnc3)CC2)cc1,41*,-1,6,0,-4
COc1cccc(-n2nc(C(N)=O)c(O)cc2=O)c1,0,-4,-4,43*,2
C[C@@H]1CN([C@@H](C)CO)C(=O)c2cc(NC(=O)Cc3ccccc3)ccc2O[C@@H]1CN(C)Cc1ccc(Cl)c(Cl)c1,35*,-4[16.7 µM],8,-1,2
O=C(Cc1ccccc1)N1C[C@H]2[C@@H](c3ccccc31)[C@@H](CO)N2C(=O)c1cccc(F)c1,1,43[16.7 µM],-1,0,5
Cc1ccc(-c2ccc3c(c2)O[C@@H](CN(C)C(=O)Nc2ccc(F)cc2)[C@@H](C)CN([C@H](C)CO)S3(=O)=O)cc1,0,8[16.7 µM],4,1,-2
CCc1nc2ccc(C(=O)N3CCN(CC)CC3)cc2nc1CC,·,1,-1,43*,-25
CC(=O)c1cccc(NC(=S)NCCc2ccc(F)cc2)c1,·,·,-6,44*,-7
O=c1c(CO)cc(CO)cc(CO)c1O,·,·,4,0,2
Cc1ccc(C)c(S(=O)(=O)Nc2cc3c4c(c2)CC(=O)N4CCC3)c1,·,163*,0,·,-3
CCCCn1c(O)c(/C=C2\C=Nc3ccccc32)c(=O)[nH]c1=O,0,11,0,0,81*
Cc1ccc(/C=C/C(=O)O)cc1S(=O)(=O)NC1CCS(=O)(=O)C1 (stereo not given),0,-1,-2,43*,-5
CSc1ccccc1C(=O)C1CCCN(C(=O)c2csnn2)C1 (stereo not given),4,-3,1,43*,-5
O=C(C[C@@H]1C[C@H]2c3cc(NC(=O)Nc4ccccc4F)ccc3O[C@H]2[C@H](CO)O1)NCC1CC1,0,2[16.7 µM],22*,0,8
Cc1ccc(CN2CCN(Cc3cn(C)nc3C)CC2CCO)o1 (stereo not given),2,·,0,43*,2
C[C@H]1CN([C@@H](C)CO)C(=O)c2cc(NC(=O)Cc3ccccc3)ccc2O[C@@H]1CN(C)S(=O)(=O)c1ccccc1,0,10[16.7 µM],5,0,-7
COc1cc([N+](=O)[O-])c(OC)cc1Nc1ccccc1C(=O)O,0,·,·,0,2
CC1(c2ccccc2)NC(=O)N(CC#N)C1=O (stereo not given),0,-1,0,0,-19
Cc1cc(C2=NNC(=NCc3ccccc3)SC2)c(C)n1-c1c(C)n(C)n(-c2ccccc2)c1=O,·,·,·,0,13
CCCCn1c(=O)[nH]c(=O)c2c1nc(-c1ccc(-c3ccccc3)cc1)n2C,·,-1,-1,0,-1
COc1cccc2c1C(=N)c1c(O)c3c(c(O)c1C2=O)CC(O)(C(C)=O)CC3OC1CC(N)C(O)C(C)O1 (stereo not given),·,25,·,·,·
CS(=O)(=O)N1CCc2cc(S(=O)(=O)NCCNS(=O)(=O)c3ccc4c(c3)CCN4S(C)(=O)=O)ccc21,53*,24,-1,0,-17
Cc1noc(C)c1NC(=O)N[C@H]1C=C[C@H](CC(=O)NCCCN(C)C)O[C@H]1CO,0,·,-1,0,-29
Cc1cccc(S(=O)(=O)C(C#N)c2nc3ccccc3nc2N2CCCC2)c1 (stereo not given),·,119*,·,·,·
O=C(NNc1nc2c(F)cccc2s1)C1COc2ccccc2O1 (stereo not given),14,·,1,0,17
